Source: PubChem BioAssay (several laboratories)
Only a selection was taken, and hits are over-represented in it overall.
TLR9-MyD88 block = inhibitors of TLR9-MyD88 association in cells, primary screen, cell-based, CHO, BLA complementation, fluorescence; Toll-like receptor 9 (Homo sapiens) + Myeloid differentiation primary response protein …; CCF4 FRET ratio; inhibition, % at 4.98 µM; 0.21% of 340,000 active; AID 504734, 2011;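 active = inhibition above the mean over all tested compounds plus 3 SD, cut at about 21% in these data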;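 also: 0% = DMSO only wells and 100% = clavulanate BLA inhibitor control wells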
NOD2 RIPK2 PPI = NOD2-RIPK2 binding disruptors in cells, primary screen, fluorescence, CHO cells, BLA complementation | AID 624267, 2012 | CCF4 ratio | inhibition, % at 4.98 µM | 0.38% of 360,000 active; in the data active = inhibition above about 21%;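 also: 0% = vehicle only and 100% = reference blocker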
CHOP inh = inhibitors of CHOP promoter induction, primary screen, cell-based, unfolded protein response, luciferase reporter; inhibition, % at 10 µM; 3.8% of 220,000 active; CHO-K1 CHOP-promoter luciferase, tunicamycin-induced, 15-18 h;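 active = compounds that reduced the stress-induced luciferase reporter signal by more than about 70% of percent inhibition, limit read from the data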;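 also: 0% = tunicamycin plus vehicle and 100% = wells without tunicamycin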
CHOP UPR activ = activators of apoptotic CHOP UPR arm, primary screen, cell-based, CHO-CHOP luciferase reporter, luminescence, uHTS; UPR activation; percent of tunicamycin response over DMSO baseline; 0.34% of 330,000 active; activation, % at 10 µM; AID 449763, 2010;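 active = at 10 µM dose, activation of 40% or more, normalized to positive control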;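 also: 100% = tunicamycin at 10 µg/mL and 0% = DMSO alone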
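Assay system: CHO cells with stable CHOP pathway luciferase reporter; Buffer or medium: F12 plus 10% serum; Times: 16-18 h cell attachment, then 6 h compound exposure, 37 °C; Signal: luciferase luminescence; Read-out basis: percent activation relative to tunicamycin control; Control set: tunicamycin high control, DMSO low control.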
TLR4 MyD88 comp = inhibitors of TLR4-MyD88 association in cells, primary screen, cell-based, HeLa CL3-4, BLA complementation, FRET ratio; Toll-like receptor 4 (Homo sapiens) + Myeloid differentiation primary response protein …; HeLa CL3-4 TLR4/MyD88 BLA complementation; inhibition, % at 8.4 µM; 0.18% of 200,000 active; in the data active = inhibition above about 25%;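 also: 0% = vehicle and 100% = reference inhibitor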
XBP1 UPR activ = activators of adaptive XBP1 UPR arm, primary screen, cell-based, CHO-XBP1 luciferase reporter, luminescence, uHTS; IRE1-XBP1 UPR activation; percent of tunicamycin response, DMSO as zero; activation, % at 20 µM; 0.33% of 330,000 active; AID 463104, 2010;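 active = versus positive control, 20 µM dose yields 30% or more activation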;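 also: 100% = tunicamycin at 10 µg/mL and 0% = DMSO only wells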
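Material: CHO cell line with stable XBP1 luciferase reporter; buffer or medium: F12 medium containing 10% fetal bovine serum; compound: single point, 20 µM final compound, 1% DMSO; incubation: 6 h treatment, 37 °C; measured by: glow luminescence from Steady-Glo reagent; evaluation: activation, % of tunicamycin; control set: tunicamycin high, DMSO low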
NOD2-RIPK2 conf = NOD2-RIPK2 binding disruptors, retest, confirmation, fluorescence, CHO cells, BLA complementation, triplicate | 70% of 1,200 active | shares compounds with NOD2 RIPK2 PPI | inhibition, % at 4.98 µM | CCF4 FRET;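 active = mean inhibition across replicates above a set limit taken from the earlier primary screen, cut at about 21% in these data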;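 also: 0% = DMSO-only wells and the high end = clavulanate BLA-blocked wells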
BLA counter = counter-screen for NOD2-RIPK2 interaction inhibitors: BLA reporter; shares compounds with NOD2 RIPK2 PPI; CHO BLA reporter, CCF4 FRET ratio, counterscreen; inhibition, % at 4.98 µM; 57% of 1,200 active; AID 624371;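 active = mean inhibition above the low-control mean inhibition plus three low-control SD, cut at about 11% in these data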;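 also: 0% = DMSO only wells and 100% = clavulanate high control wells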
Numbers without * were called inactive.

For O=C(NCc1ccccc1)C(c1ccc(C(F)(F)F)cc1)n1c(=O)c(-c2cc3ccccc3[nH]2)nc2ccccc21 (configuration not stated) the results were NOD2 RIPK2 PPI 48.9*, NOD2-RIPK2 conf 47.4* and BLA counter 68.8*.
`Cc1cccc(C)c1NC(=O)C(c1ccncc1)n1c(=O)c(-c2cc3ccccc3[nH]2)nc2ccccc21` (configuration not stated) gave NOD2 RIPK2 PPI 47.1*, NOD2-RIPK2 conf 44.1* and BLA counter 63.4*.
CS(=O)(=O)c1ccc(C(=O)OCc2nnc(-c3ccccc3)o2)cc1[N+](=O)[O-] was read as TLR9-MyD88 block 20.1, NOD2 RIPK2 PPI 21.3*, CHOP inh 88.0*, TLR4 MyD88 comp -6.0, NOD2-RIPK2 conf 54.5* and BLA counter 6.2.
COc1ccc(/C=N/NC(=O)c2ccco2)cc1Cn1nc(C)cc1C was read as TLR9-MyD88 block 1.8, NOD2 RIPK2 PPI 6.9, CHOP inh 12.8, CHOP UPR activ 2.0, TLR4 MyD88 comp -7.1 and XBP1 UPR activ -1.3.
CCCCN1CC(C)(C)Oc2cccc(F)c2S1(=O)=O was read as TLR9-MyD88 block -2.5 and NOD2 RIPK2 PPI 0.6.
`CCOC(=O)c1oc2cc(C)cc(C)c2c1C` gave TLR9-MyD88 block -1.6, NOD2 RIPK2 PPI 3.8, CHOP inh 28.2, CHOP UPR activ 0.8 and XBP1 UPR activ 2.9.
`COc1ccc(C(C(=O)Nc2ccc3c(c2)OCCO3)n2c(=O)c(-c3cc4ccccc4[nH]3)nc3ccccc32)cc1` (configuration not stated) gave NOD2 RIPK2 PPI 44.8*, NOD2-RIPK2 conf 42.6* and BLA counter 65.2*.
For Cc1cccc(C)c1NC(=O)C(c1ccc(C#N)cc1)n1c(=O)c(-c2cc3ccccc3[nH]2)nc2ccccc21 (configuration not stated) the results were NOD2 RIPK2 PPI 58.1*, NOD2-RIPK2 conf 54.8* and BLA counter 73.5*.
Screening CCOC(=O)CNc1c(-c2ccc(Cl)cc2)nc2cnccn12 returned TLR9-MyD88 block 3.6, NOD2 RIPK2 PPI 28.0*, CHOP inh 10.7, CHOP UPR activ 2.5, TLR4 MyD88 comp 6.1, XBP1 UPR activ -3.9, NOD2-RIPK2 conf 24.8* and BLA counter 24.4*.
Cc1cccc(N2CCN(c3cccc(C)c3)C2c2cccnc2)c1 was read as TLR9-MyD88 block 0.5, NOD2 RIPK2 PPI -10.4, CHOP UPR activ 3.0, TLR4 MyD88 comp 2.5 and XBP1 UPR activ -2.9.
c1ccc(-c2nc3c4ccccc4ccn3c2Cc2ccsc2)cc1 was read as NOD2 RIPK2 PPI -0.5.
`Cc1cccc(-n2ncc3c(N4CCC5(CC4)OCCO5)ncnc32)c1` gave TLR9-MyD88 block 16.7, NOD2 RIPK2 PPI -4.0, CHOP inh -56.4, CHOP UPR activ 0.5 and XBP1 UPR activ 5.8.
Screening Cc1cc(C)c(NC(=O)C2CCN(c3cnccn3)CC2)c(C)c1 returned TLR9-MyD88 block -11.1, NOD2 RIPK2 PPI 28.1*, CHOP inh 11.7, CHOP UPR activ -1.1, TLR4 MyD88 comp 0.2, XBP1 UPR activ -0.6, NOD2-RIPK2 conf -7.7 and BLA counter -1.5.
